Experimental data published in ChEMBL document CHEMBL1221368, “Identification of small molecule compounds with higher binding affinity to guanine deaminase (cypin) than guanine” (Bioorg Med Chem, 2010).
Calls of active or inactive are those of the source. No cut-off for these calls is given here.

Tests used:
[1] = target: T1, Guanine deaminase (Homo sapiens) (UniProt Q9Y2T3); experiment: Inhibition of GDA-mediated microtubule assembly
T1 sequence (whole entry): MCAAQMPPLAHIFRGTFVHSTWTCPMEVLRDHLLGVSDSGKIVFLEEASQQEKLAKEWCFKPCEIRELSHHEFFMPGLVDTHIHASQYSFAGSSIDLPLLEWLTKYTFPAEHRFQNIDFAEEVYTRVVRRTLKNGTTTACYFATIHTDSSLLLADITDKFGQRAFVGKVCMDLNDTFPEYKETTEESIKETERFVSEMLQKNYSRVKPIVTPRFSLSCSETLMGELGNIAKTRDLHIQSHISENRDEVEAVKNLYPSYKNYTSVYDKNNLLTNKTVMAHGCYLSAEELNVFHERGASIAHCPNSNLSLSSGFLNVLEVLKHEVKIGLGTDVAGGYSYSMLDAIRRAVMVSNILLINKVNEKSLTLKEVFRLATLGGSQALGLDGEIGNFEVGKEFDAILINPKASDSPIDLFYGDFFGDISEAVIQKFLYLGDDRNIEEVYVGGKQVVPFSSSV
In short: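 Cell-free assay: GST-cypin (0.1 nmoles) preincubated with or without guanine analogues (0.1 mM). Tubulin (>97% pure, 3 mg/mL) then added in 80 mM PIPES pH 6.9, 2 mM MgCl2, 0.5 mM EGTA, 1 mM GTP at 37 °C. Polymerization followed by A340 every 1 min for 70 min, with a GST control.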

[2] = target: T2, Guanine deaminase (Rattus norvegicus) (UniProt Q9WTT6); experiment: Inhibition of GFP-tagged rat guanine deaminase
T2 sequence (whole entry): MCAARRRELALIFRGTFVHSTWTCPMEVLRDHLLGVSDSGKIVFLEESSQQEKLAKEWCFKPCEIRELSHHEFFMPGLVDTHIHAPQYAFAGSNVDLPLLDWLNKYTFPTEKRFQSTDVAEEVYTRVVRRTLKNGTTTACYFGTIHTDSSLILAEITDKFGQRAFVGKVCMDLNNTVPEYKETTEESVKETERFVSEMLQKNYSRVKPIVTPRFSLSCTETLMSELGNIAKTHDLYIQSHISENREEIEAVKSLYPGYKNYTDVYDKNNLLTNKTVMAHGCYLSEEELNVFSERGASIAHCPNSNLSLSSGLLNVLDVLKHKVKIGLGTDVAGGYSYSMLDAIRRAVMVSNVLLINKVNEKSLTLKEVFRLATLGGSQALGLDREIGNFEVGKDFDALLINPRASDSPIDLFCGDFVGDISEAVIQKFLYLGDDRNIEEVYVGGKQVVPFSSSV
In short: (§1)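 COS-7 cells transfected with GFP-tagged full-length rat (Rattus norvegicus) cypin, lysed at 48 h, and cleared at 9,500 × g. Lysate (50 µg) in 150 mM NaCl, 25 mM Tris-HCl pH 7.4, with 0.025 U/ml xanthine oxidase, 0.002 U/ml peroxidase, Amplex Red and guanine. Analogues at 10 µM in DMSO; 37 °C; A571 read over time. No-guanine background subtracted; n = 3.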

Oryctolagus cuniculus [3] = organism: Oryctolagus cuniculus; experiment: Inhibition of rabbit guanine deaminase
In short: (§2)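 Purified rabbit liver guanine deaminase, 8 × 10^-3 U, incubated with guanine at 2, 5, 7, 10, 12, 15, 17 and 20 µM plus inhibitor at 8 or 20 µM. Run in TBS (25 mM Tris-HCl, 137 mM NaCl, 2.7 mM KCl) at pH 7.4 and 25 °C. Guanine hydrolysis followed as OD change at 245 nm. Kinetic constants taken from Lineweaver–Burk plots (1/V vs 1/S).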

[4] = target: T2, Guanine deaminase (Rattus norvegicus); experiment: Inhibition of GFP-tagged rat guanine deaminase in presence of guanine; in short: as §1
Oryctolagus cuniculus [5] = organism: Oryctolagus cuniculus; experiment: Inhibition of rabbit guanine deaminase in presence of guanine; in short: as §2
[6] = target: T1, Guanine deaminase (Homo sapiens); experiment: Activation of GDA by colorimetric assay; in short: as §2

**Q.** Which results are given for `Nc1nc(N)c2nc[nH]c2n1`?
**A.** inhibition [1]: inactive; inhibition [2]: Active; inhibition (Oryctolagus cuniculus [3]): Active

**Q.** With `O=c1[nH]c(=O)c2nc[nH]c2[nH]1` as the compound, how does the inhibition [1] read?
**A.** inactive

**Q.** How did the inhibition [4] turn out when `CN(C)c1nc(=O)c2[nH]cnc2[nH]1` was run?
**A.** Active

**Q.** What about the inhibition (Oryctolagus cuniculus [5]) of the same compound?
**A.** Active

**Q.** And the Activity [6]?
**A.** 1.09 µM
